Test results from ChEMBL document CHEMBL1156168, “Eastern extension of azoles as non-nucleoside inhibitors of HIV-1 reverse transcriptase; cyano group alternatives” (Bioorg Med Chem Lett, 2010).

How the values were obtained:
[1] = tested on: Human immunodeficiency virus 1; assay: Antiviral activity against HIV1 3B infected in human MT2 cells assessed as inhibition of virus replication by MTT assay; type: functional, organism-based; details: Human immunodeficiency virus 1, 3B
How it was run: (§1)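 HIV-1 (IIIB or RT-variant strain) infection of human MT-2 T-cells. Protection of the infected cells was read out by the MTT colorimetric method.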

MT2 [2] = assay: (§2) Cytotoxicity against human MT2 cells by MTT assay; type: cell-based; details: mt2
MT2 [3] = assay: Cytotoxicity against human MT2 cells infected with HIV1 harboring reverse transcriptase Y181C mutation by MTT assay; type: cell-based
MT2 [4] = assay: Cytotoxicity against human MT2 cells infected with HIV1 harboring reverse transcriptase K103N/Y181C mutation by MTT assay; type: cell-based
[5] = tested on: Human immunodeficiency virus 1; assay: Antiviral activity against HIV1 reverse transcriptase Y181C mutant infected in human MT2 cells assessed as inhibition of viral replication by MTT assay; type: functional, organism-based; details: Human immunodeficiency virus 1, MT2; how it was run: as §1
[6] = tested on: Human immunodeficiency virus 1; assay: Antiviral activity against HIV1 reverse transcriptase K103N/Y181C double mutant infected in human MT2 cells assessed as inhibition of viral replication by MTT assay; type: functional, organism-based; details: Human immunodeficiency virus 1, MT2; how it was run: as §1
[7] = as §2; type: cell-based; details: MT2 cells

Compound | EC50 [1] [µM] | CC50 (MT2 [2]) [µM] | CC50 (MT2 [3]) [µM] | CC50 (MT2 [4]) [µM] | EC50 [5] [µM] | EC50 [6] [µM] | CC50 [7] [µM]
Fc1cccc(F)c1Cc1cnc(Nc2ccc(COc3ccncc3)c(Cl)c2)o1 | 0.03 | 3.8 | – | – | – | – | –
[O-][n+]1ccc(OCc2ccc(Nc3ncc(Cc4c(F)cccc4F)o3)cc2Cl)cc1 | 0.011 | 1.7 | 2.7 | 2.1 | – | – | –
N#Cc1ccc(Nc2ncc(Cc3c(F)cccc3F)o2)cc1Cl | 0.006 | – | – | – | – | – | –
Clc1cccc(Cl)c1Cc1nnc(Nc2ccc(COCc3ccccn3)cc2)o1 | 5 | > 100 | – | – | – | – | –
Clc1cccc(Cl)c1Cc1nnc(Nc2ccc(COCc3ccco3)cc2)o1 | 2.8 | 12 | – | – | – | – | –
OCc1ccc(Nc2ncc(Cc3c(F)cccc3F)o2)cc1Cl | 0.26 | 90 | – | – | – | – | –
Clc1cccc(Cl)c1Cc1nnc(Nc2ccc(COCc3ccccc3)cc2)o1 | – | 84 | – | – | – | – | –
Fc1cccc(F)c1Cc1cnc(Nc2ccc(Oc3ccncc3)c(Cl)c2)o1 | 0.12 | 21 | 17 | 17 | 2.3 | 7.2 | –
Clc1cccc(Cl)c1Cc1nnc(Nc2ccc(COCc3cccnc3)cc2)o1 | 4.6 | 81 | – | – | – | – | –
Clc1cccc(Cl)c1Cc1nnc(Nc2ccc(COCc3ccncc3)cc2)o1 | 1.6 | 81 | – | – | – | – | –
CSCc1ccc(Nc2ncc(Cc3c(F)cccc3F)o2)cc1 | 1.2 | > 100 | – | – | – | – | –
OCCc1ccc(Nc2ncc(Cc3c(F)cccc3F)o2)cc1 | 2.7 | 35 | – | – | – | – | –
Fc1cccc(F)c1Cc1cnc(Nc2ccc(CCOc3ccncc3)cc2)o1 | 1.1 | 11 | – | – | – | – | –
O=c1ccn(CCOc2ccc(Nc3ncc(Cc4c(F)cccc4F)o3)cc2)c(=O)[nH]1 | 25 | 73 | – | – | – | – | –
COCc1ccc(Nc2nnc(Cc3c(Cl)cccc3Cl)o2)cc1 | 4.3 | 100 | – | – | – | – | –
O=c1ncccn1SCCc1ccc(Nc2ncc(Cc3c(F)cccc3F)o2)cc1 | 13 | > 100 | – | – | – | – | –
Fc1cccc(F)c1Cc1cnc(Nc2ccc(COc3ccncc3)cc2)o1 | 0.4 | > 100 | – | – | – | – | –

Compound | EC50 [1] [µM] | CC50 (MT2 [2]) [µM] | CC50 (MT2 [3]) [µM] | CC50 (MT2 [4]) [µM] | EC50 [5] [µM] | EC50 [6] [µM] | CC50 [7] [µM]
Fc1cccc(F)c1Cc1cnc(Nc2ccc(Oc3ccncc3)cc2)o1 | 0.19 | 21 | 17 | 17 | 5 | 12 | –
Fc1cccc(F)c1Cc1cnc(Nc2ccc(Oc3cccnc3)cc2)o1 | 0.31 | 22 | – | – | – | – | –
OCc1ccc(Nc2ncc(Cc3c(F)cccc3F)o2)cc1 | 3.8 | > 100 | – | – | – | – | –
COCc1ccc(Nc2ncc(Cc3c(Cl)cccc3Cl)o2)cc1 | 1.2 | 8.1 | – | – | – | – | –
Clc1cccc(Cl)c1Cc1nnc(Nc2ccc(COCc3ccoc3)cc2)o1 | – | 21 | – | – | – | – | –
Clc1cccc(Cl)c1Cc1nnc(Nc2ccc(COCc3ccsc3)cc2)o1 | – | > 100 | – | – | – | – | –
COCc1ccc(Nc2ncc(Cc3c(F)cccc3F)o2)cc1 | 2.1 | 32 | – | – | – | – | –
Fc1cccc(F)c1Cc1cnc(Nc2ccc(COCc3ccco3)cc2)o1 | 1.6 | 31 | – | – | – | – | –
Fc1cccc(F)c1Cc1cnc(Nc2ccc(Oc3cccnc3)c(Cl)c2)o1 | – | – | – | – | 3.2 | 4.5 | –
Fc1cccc(F)c1Cc1cnc(Nc2ccc(Oc3cccnc3)c(Br)c2)o1 | 0.034 | 7.5 | – | – | – | – | –
Fc1cccc(F)c1Cc1cnc(Nc2ccc(-c3ccncc3)c(Cl)c2)o1 | 0.14 | 9.3 | 11 | 9.1 | 3.8 | 5.6 | –
Fc1cccc(F)c1Cc1cnc(Nc2ccc(-c3cccnc3)c(Cl)c2)o1 | 0.073 | 8.9 | 15 | 12.5 | 6 | – | –
O=C1Nc2ccc(Cl)cc2[C@@](C#CC2CC2)(C(F)(F)F)O1 [EFAVIRENZ] | – | > 0.1 | > 0.1 | > 0.1 | – | – | –
Cc1cc(C#N)cc(C)c1Oc1nc(Nc2ccc(C#N)cc2)nc(N)c1Br [ETRAVIRINE] | – | > 0.1 | > 0.1 | > 0.1 | 0.011 | – | –
Cc1ccnc2c1NC(=O)c1cccnc1N2C1CC1 [NEVIRAPINE] | – | – | – | – | – | – | > 100
Cc1cn([C@H]2C=C[C@@H](CO)O2)c(=O)[nH]c1=O [STAVUDINE] | 1.4 | – | – | – | 0.7 | 0.5 | –
